From ChEMBL document CHEMBL1811814, “Synthesis and evaluation of indole, pyrazole, chromone and pyrimidine based conjugates for tumor growth inhibitory activities--development of highly efficacious cytotoxic agents” (Eur J Med Chem, 2010)

Experiments:
Assay type in all cases: functional
HCT-15 = assay: Growth inhibition of human HCT15 cells
MDA-MB-435 [1] = assay: Growth inhibition of human MDA-MB-435 cells
SR = assay: Growth inhibition of human SR cells
UACC-257 = assay: Growth inhibition of human UACC257 cells assessed tumor cell growth at 10^-5 M; set-up: scale not given: the % may be the effect or the level left
Method in brief: (§1)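 Single-dose screen at 10^-5 M across the 60 human tumor cell line panel, run to NCI standards. The value is the percent growth of each cell line in the presence of compound. Compounds active at this dose moved on to five-concentration testing (10^-4 to 10^-8 M).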

MDA-MB-231 [2] = assay: Growth inhibition of human MDA-MB-231 cells assessed tumor cell growth at 10^-5 M; set-up: scale not given: the % may be the effect or the level left
Method in brief: (§2)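 NCI 60-human-tumor-cell-line panel screen. Each compound was tested at a single concentration of 10^-5 M, and percent growth of tumor cells was recorded for each cell line. Growth inhibition was expressed from these percent-growth values.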

PC-3 [3] = assay: Growth inhibition of human PC3 cells
MDA-MB-468 [4] = assay: Growth inhibition of human MDA-MB-468 cells
OVCAR-4 = assay: Growth inhibition of human OVCAR4 cells assessed tumor cell growth at 10^-5 M; set-up: scale not given: the % may be the effect or the level left; method in brief: as §2
DU-145 [5] = assay: Growth inhibition of human DU145 cells
MDA-MB-468 [6] = assay: Growth inhibition of human MDA-MB-468 cells assessed tumor cell growth at 10^-5 M; set-up: scale not given: the % may be the effect or the level left; method in brief: as §2
MDA-MB-435 [7] = assay: Growth inhibition of human MDA-MB-435 cells assessed tumor cell growth at 10^-5 M; set-up: scale not given: the % may be the effect or the level left; method in brief: as §2
MCF7 = assay: Growth inhibition of human MCF7 cells assessed tumor cell growth at 10^-5 M; set-up: scale not given: the % may be the effect or the level left; method in brief: as §2
SN12C = assay: Growth inhibition of human SN12C cells assessed tumor cell growth at 10^-5 M; set-up: scale not given: the % may be the effect or the level left; method in brief: as §2
MDA-MB-231 [8] = assay: Growth inhibition of human MDA-MB-231 cells
U-251 = assay: Growth inhibition of human U251 cells
CCRF-CEM [9] = assay: Growth inhibition of human CCRF-CEM cells assessed tumor cell growth at 10^-5 M; set-up: scale not given: the % may be the effect or the level left; method in brief: as §2
CCRF-CEM [10] = assay: Growth inhibition of human CCRF-CEM cells
Malme-3M [11] = assay: Growth inhibition of human MALME-3M cells assessed tumor cell growth at 10^-5 M; set-up: scale not given: the % may be the effect or the level left; method in brief: as §2
CAKI-1 = assay: Growth inhibition of human Caki1 cells assessed tumor cell growth at 10^-5 M; set-up: scale not given: the % may be the effect or the level left; method in brief: as §2
HT-29 [12] = assay: Growth inhibition of human HT-29 cells
OVCAR-3 [13] = assay: Growth inhibition of human OVCAR3 cells assessed tumor cell growth at 10^-5 M; set-up: scale not given: the % may be the effect or the level left; method in brief: as §2
EKVX = assay: Growth inhibition of human EKVX cells
HOP-62 = assay: Growth inhibition of human HOP62 cells assessed tumor cell growth at 10^-5 M; set-up: scale not given: the % may be the effect or the level left; method in brief: as §2
NCI-H23 [14] = assay: Growth inhibition of human NCI-H23 cells assessed tumor cell growth at 10^-5 M; set-up: scale not given: the % may be the effect or the level left; method in brief: as §2
HT-29 [15] = assay: Growth inhibition of human HT-29 cells assessed tumor cell growth at 10^-5 M; set-up: scale not given: the % may be the effect or the level left; method in brief: as §2
NCI-H322M [16] = assay: Growth inhibition of human NCI-H322M cells assessed tumor cell growth at 10^-5 M; set-up: scale not given: the % may be the effect or the level left; method in brief: as §2
A498 = assay: Growth inhibition of human A498 cells assessed tumor cell growth at 10^-5 M; set-up: scale not given: the % may be the effect or the level left; method in brief: as §2
HCT-116 = assay: Growth inhibition of human HCT116 cells assessed tumor cell growth at 10^-5 M; set-up: scale not given: the % may be the effect or the level left; method in brief: as §2
COLO 205 = assay: Growth inhibition of human COLO205 cells assessed tumor cell growth at 10^-5 M; set-up: scale not given: the % may be the effect or the level left; method in brief: as §2
PC-3 [17] = assay: Growth inhibition of human PC3 cells assessed tumor cell growth at 10^-5 M; set-up: scale not given: the % may be the effect or the level left; method in brief: as §2
A549 [18] = assay: Growth inhibition of human A549 cells
NCI-H23 [19] = assay: Growth inhibition of human NCI-H23 cells
A549 [20] = assay: Growth inhibition of human A549 cells assessed tumor cell growth at 10^-5 M; set-up: scale not given: the % may be the effect or the level left; method in brief: as §2
Malme-3M [21] = assay: Growth inhibition of human MALME-3M cells
SF-539 = assay: Growth inhibition of human SF539 cells
UACC-62 = assay: Growth inhibition of human UACC62 cells
HL-60(TB) = assay: Growth inhibition of human HL-60(TB) cells
OVCAR-3 [22] = assay: Growth inhibition of human OVCAR3 cells
OVCAR-8 = assay: Growth inhibition of human OVCAR8 cells
MOLT-4 = assay: Growth inhibition of human MOLT4 cells assessed tumor cell growth at 10^-5 M; set-up: scale not given: the % may be the effect or the level left; method in brief: as §2
NCI-H460 = assay: Growth inhibition of human NCI-H460 cells assessed tumor cell growth at 10^-5 M; set-up: scale not given: the % may be the effect or the level left; method in brief: as §2
NCI-H226 = assay: Growth inhibition of human NCI-H226 cells
786-0 = assay: Growth inhibition of human 786-0 cells
T47D = assay: Growth inhibition of human T47D cells assessed tumor cell growth at 10^-5 M; set-up: scale not given: the % may be the effect or the level left; method in brief: as §1
SF-295 = assay: Growth inhibition of human SF295 cells assessed tumor cell growth at 10^-5 M; set-up: scale not given: the % may be the effect or the level left; method in brief: as §2
RXF 393 [23] = assay: Growth inhibition of human RXF393 cells
SNB-19 = assay: Growth inhibition of human SNB19 cells
NCI-H322M [24] = assay: Growth inhibition of human NCI-H322M cells
KM12 = assay: Growth inhibition of human KM12 cells assessed tumor cell growth at 10^-5 M; set-up: scale not given: the % may be the effect or the level left; method in brief: as §2
RXF 393 [25] = assay: Growth inhibition of human RXF393 cells assessed tumor cell growth at 10^-5 M; set-up: scale not given: the % may be the effect or the level left; method in brief: as §2
DU-145 [26] = assay: Growth inhibition of human DU145 cells assessed tumor cell growth at 10^-5 M; set-up: scale not given: the % may be the effect or the level left; method in brief: as §2
SW-620 = assay: Growth inhibition of human SW620 cells
[27] = read-out: LC50 (the source's name)

## O=C1Nc2ccccc2/C1=C/c1cn(C(=O)c2c(Cl)cccc2Cl)c2ccccc12
HCT-15
  GI50: 3.4 µM
HCT-15; [27]
  CC50: > 100 µM
MDA-MB-435 [1]
  GI50: 2.2 µM
MDA-MB-435 [1]; [27]
  CC50: 51.2 µM
SR
  GI50: 2.2 µM
SR; [27]
  CC50: > 100 µM
UACC-257
  Activity: 79.1%
MDA-MB-231 [2]
  Activity: 55%
PC-3 [3]
  GI50: 2.4 µM
PC-3 [3]; [27]
  CC50: > 100 µM
MDA-MB-468 [4]
  GI50: 4.4 µM
MDA-MB-468 [4]; [27]
  CC50: 69.1 µM
OVCAR-4
  Activity: 50.3%
DU-145 [5]
  GI50: 2.7 µM
DU-145 [5]; [27]
  CC50: 46.7 µM
MDA-MB-468 [6]
  Activity: 32.6%
MDA-MB-435 [7]
  Activity: 85.6%
MCF7
  Activity: 22.9%
SN12C
  Activity: 56%
MDA-MB-231 [8]
  GI50: 3.1 µM
MDA-MB-231 [8]; [27]
  CC50: > 100 µM
U-251
  GI50: 3.4 µM
U-251; [27]
  CC50: 54.9 µM
CCRF-CEM [9]
  Activity: 70.5%
CCRF-CEM [10]
  GI50: 0.34 µM
CCRF-CEM [10]; [27]
  CC50: > 100 µM
Malme-3M [11]
  Activity: 116.7%
CAKI-1
  Activity: 18.7%
HT-29 [12]
  GI50: 3.8 µM
HT-29 [12]; [27]
  CC50: 54.9 µM
OVCAR-3 [13]
  Activity: 43%
EKVX
  GI50: 2.8 µM
EKVX; [27]
  CC50: > 100 µM
HOP-62
  Activity: 88.7%
NCI-H23 [14]
  Activity: 56.9%
HT-29 [15]
  Activity: 69.6%
NCI-H322M [16]
  Activity: 90.3%
A498
  Activity: 52.5%
HCT-116
  Activity: 26%
COLO 205
  Activity: 41.7%
PC-3 [17]
  Activity: 41.7%
A549 [18]
  GI50: 3.2 µM
A549 [18]; [27]
  CC50: > 100 µM
NCI-H23 [19]
  GI50: 4.1 µM
  LC50 (concentration killing 50% of cells): 50.1 µM
A549 [20]
  Activity: 36.7%
Malme-3M [21]
  GI50: 2.6 µM
Malme-3M [21]; [27]
  CC50: 58.8 µM
SF-539
  GI50: 5 µM
SF-539; [27]
  CC50: 66.1 µM
UACC-62
  GI50: 4.9 µM
UACC-62; [27]
  CC50: 61.6 µM
HL-60(TB)
  GI50: 2.4 µM
HL-60(TB); [27]
  CC50: > 100 µM
OVCAR-3 [22]
  GI50: 1.6 µM
OVCAR-3 [22]; [27]
  CC50: 8.1 µM
OVCAR-8
  GI50: 4.1 µM
OVCAR-8; [27]
  CC50: > 100 µM
MOLT-4
  Activity: 43.9%
NCI-H460
  Activity: 71.1%
NCI-H226
  GI50: 7.4 µM
NCI-H226; [27]
  CC50: 83.1 µM
786-0
  GI50: 3.3 µM
786-0; [27]
  CC50: 91.2 µM
T47D
  Activity: 47.7%
SF-295
  Activity: 44.5%
RXF 393 [23]
  GI50: 4.1 µM
RXF 393 [23]; [27]
  CC50: 43.6 µM
SNB-19
  GI50: 7.2 µM
SNB-19; [27]
  CC50: > 100 µM
NCI-H322M [24]
  GI50: 2.9 µM
NCI-H322M [24]; [27]
  CC50: > 100 µM
KM12
  Activity: 54.7%
RXF 393 [25]
  Activity: -4.1%
DU-145 [26]
  Activity: 59.2%
SW-620
  GI50: 2.9 µM
SW-620; [27]
  CC50: 52.4 µM
